Reference: ChEMBL document CHEMBL4825662 (J Med Chem, 2021)
pIC50: −log10 of the molar value. Activity calls are given as the source filed them. The calls are words filed in the database; no cut-off is given here.

How the values were obtained:
Human orthopneumovirus [1] = test: (§1) Antiviral activity against Respiratory syncytial virus A2 infected in Balb/C mouse assessed as reduction in viral titers in lung homogenates at 50 mg/kg, po treated 2 hrs prior to viral infection followed by compound redosing at 24 hrs and measured after 5 days post infection by plaque assay relative to control; assay type: functional, human respiratory syncytial virus; parameters: scale not given: the % may be the effect or the level left
Procedure, shortened: (§2)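 Female Balb/C mice aged 7–8 weeks, 6 per group, received two oral doses 2 h before and 24 h after intranasal inoculation with 5 × 10⁶ pfu of RSV A2. Mice were euthanized on day 5. Lung homogenate titers were determined by plaque assay on Vero cells and expressed as a percentage of the control group.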

[2] = Cytotoxicity against African green monkey Vero cells by MTT assay; assay type: cell-based; details: chlorocebus sabaeus
Procedure, shortened: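 Viability was assessed by MTT after culture with compound at 0.01 nM to 100 μM, run in parallel with plaque reduction assays. Values are the average of at least two testing occasions.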

[3] = Protein binding in dog plasma assessed as unbound fraction at 5 uM by LC-MS/MS analysis based equilibrium dialysis method; assay type: ADME, cell-free, Canis lupus familiaris
[4] = Intrinsic clearance in human liver microsomes preincubated followed by NADPH addition and measured up to 45 mins by LC-MS/MS analysis; assay type: ADME, Microsome
[5] = Half life in Sprague-Dawley rat liver microsomes preincubated followed by NADPH addition and measured up to 45 mins by LC-MS/MS analysis; assay type: ADME, Microsome
[6] = Half life in human liver microsomes preincubated followed by NADPH addition and measured up to 45 mins by LC-MS/MS analysis; assay type: ADME, Microsome
[7] = Apparent permeability across basolateral side to apical side in MDCK-MDR1 cells at 10 uM measured at 60 mins by LC-MS/MS analysis; assay type: ADME, cell-based, Canis lupus familiaris; details: dog
[8] = Clearance in Sprague-Dawley rat at 1 mg/kg, iv administered […] measured after 0.02 to 24 hrs by tandem liquid chromatography/mass spectrometry; assay type: ADME, organism-based; details: in vivo, time 0.02-24 hrs
[9] = Intrinsic clearance in rat hepatocytes at 3 uM assessed per million cells measured up to 60 mins by LC-MS/MS analysis; assay type: ADME, cell-based, Hepatocyte; details: read-out: CLH
[10] = Half life in human hepatocytes at 3 uM measured up to 60 mins by LC-MS/MS analysis; assay type: ADME, cell-based, Hepatocyte
[11] = Cytotoxicity against human Hep2 cells; assay type: cell-based; details: HEp-2 cells
Procedure, shortened: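 Hep2 cells were cultured in parallel with the plaque assays at compound concentrations of 0.01 nM to 100 μM. Viability was read by MTT, CellTox green or CellTiter-Glo.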

[12] = Half life in Sprague-Dawley rat at 1 mg/kg, iv measured after 0.02 to 24 hrs by UHPLC-TOF method; assay type: ADME, organism-based; details: in vivo, time 0.02-24 hrs
[13] = Half life in CD1 mouse at 1 mg/kg, iv measured after 0.03 to 24 hrs by UHPLC-TOF method; assay type: ADME, organism-based; details: in vivo, time 0.03-24 hrs
[14] = Half life in Beagle dog at 0.3 mg/kg, iv measured after 0.03 to 24 hrs by UHPLC-TOF method; assay type: ADME, organism-based, Canis lupus familiaris; details: in vivo, time 0.03-24 hrs
Procedure, shortened: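 Dogs dosed IV as a suspension of amorphous solid. Serial blood at 2, 5, 15 min and 1, 2, 4, 8, 12, 24 h into heparinized tubes, centrifuged at 4 °C for 10 min at 3000g. Plasma snap-frozen and stored at −20 °C, then analysed by UHPLC-TOF.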

[15] = Half life in CD1 mouse at 10 mg/kg, po measured after 0.083 to 24 hrs by UHPLC-TOF method; assay type: ADME, organism-based; details: in vivo, time 0.083-24 hrs
[16] = Half life in Sprague-Dawley rat at 10 mg/kg, po measured after 0.25 to 24 hrs by UHPLC-TOF method; assay type: ADME, organism-based; details: in vivo, time 0.25-24 hrs
[17] = Tmax in CD1 mouse at 10 mg/kg, po measured after 0.083 to 24 hrs by UHPLC-TOF method; assay type: ADME, organism-based; details: in vivo, time 0.083-24 hrs
Procedure, shortened: (§3)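 Male CD-1 mice, acclimatized and individually housed, dosed IV and PO as amorphous-solid suspension. Terminal cardiac-puncture blood into heparinized tubes on wet ice, centrifuged at 4 °C within 15 min; plasma snap-frozen at −20 °C. IV arm sampled 2 min–24 h, oral arm 5 min–24 h. Plasma analysed by UHPLC-quadrupole-TOF MS.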

[18] = Tmax in Sprague-Dawley rat at 50 mg/kg, po measured after 0.02 to 24 hrs by UHPLC-TOF method; assay type: ADME, organism-based; details: in vivo, time 0.02-24 hrs
[19] = Tmax in Beagle dog at 3 mg/kg, […] by UHPLC-TOF method; assay type: ADME, organism-based, Canis lupus familiaris; details: in vivo, po
[20] = Cmax in Sprague-Dawley rat at 10 mg/kg, po measured after 0.02 to 24 hrs by UHPLC-TOF method; assay type: ADME, organism-based; parameters: route oral, dose 10 mg/kg, time 0.02-24 hrs; details: in vivo
[21] = Cmax in Beagle dog at 3 mg/kg, po measured after 0.03 to 24 hrs by UHPLC-TOF method; assay type: ADME, organism-based, Canis lupus familiaris; parameters: route oral, dose 3 mg/kg, time 0.03-24 hrs; details: in vivo
[22] = Oral bioavailability in CD1 mouse at 10 mg/kg measured after 0.03 to 24 hrs by UHPLC-TOF method; assay type: ADME, organism-based; details: in vivo, time 0.03-24 hrs; procedure, shortened: as §3
[23] = Antiviral activity against Respiratory syncytial virus B by Plaque reduction assay; assay type: functional
Procedure, shortened: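 RSV A and B laboratory strains and low-passage clinical isolates were used to infect Vero or HepG2 cultures for 48 h with compound at 0.01 nM to 100 μM. Plaques were then detected by immunostaining.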

[24] = tested on: Respiratory syncytial virus; test: Antiviral activity against Respiratory syncytial virus infected in human airway epithelial cells assessed as reduction in RSV titer at 10 nM preincubated for 2 hrs followed by viral infection and measured after 7 day post infection by luminescence assay relative to control; assay type: functional, HAE
Procedure, shortened: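 Primary HAE cells were differentiated for 61 days on type IV collagen-coated trans-well inserts (n = 3 cultures). Compound at 10 nM was given basolaterally for 2 h before apical inoculation with 4 × 10⁵ pfu of luciferase-expressing recombinant RSV. Apical virus titer was read by luminescence on days 7 and 8 post-infection and compared with untreated controls. Data are mean SD.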

[25] = tested on: Respiratory syncytial virus; test: Antiviral activity against Respiratory syncytial virus Memphis 37b infected in human HEp2 cells assessed as drug resistance by measuring fold change in EC50 treated over 10 serial passages by plaque assay relative to control; assay type: functional, HEp-2
Human orthopneumovirus [26] = test: as §1, with “10” for “50”; assay type: functional, human respiratory syncytial virus; parameters: scale not given: the % may be the effect or the level left; procedure, shortened: as §2
[27] = Induction of toxicity in human at 175 to 350 mg; details: dose 175-350 mg
Human orthopneumovirus [28] = test: Antiviral activity against Respiratory syncytial virus A Memphis 37b infected in human assessed as reduction in mean AUC of viral load at 200 mg administered twice daily administered for 5 days by cell-based infectivity assay; assay type: functional; parameters: scale not given: the % may be the effect or the level left; details: time 5 day
Procedure, shortened: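 Healthy adult volunteers aged 18–45 with low serum pre-existing RSV-specific antibodies were challenged on day zero with about 4 log10 PFU of RSV-A Memphis 37b. Subjects were randomized into 3 equal groups: 200 mg, 350 mg or placebo twice daily for 5 days, begun after infection was confirmed. Viral load in nasal wash was measured by RT-qPCR or by cell-based infectivity assay, and AUC was compared with placebo.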

Human orthopneumovirus [29] = test: Antiviral activity against Respiratory syncytial virus A Memphis 37b infected in human assessed as reduction in nasal mucus weight at 200 to 350 mg administered twice daily administered for 5 days; assay type: functional, organism-based; details: dose 200-350 mg, time 5.0 day
Procedure, shortened: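 Healthy adult volunteers aged 18–45, with low pre-existing RSV antibody levels, were challenged on day 0 with about 4 log10 PFU RSV-A Memphis 37b. After infection was confirmed, they were randomised to 200 mg, 350 mg or placebo twice daily for 5 days. Post hoc analysis compared mean daily nasal mucus weight with placebo.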

SMILES: NCc1ccc2c(c1)nc(CN1C(=O)C3(CC3)c3ccc(F)cc31)n2CCCC(F)(F)F [SISUNATOVIR]
- Activity (Human orthopneumovirus [1]): 98%
- CC50 [2]: > 4 µM
- fraction unbound at 5 µM [3]: 0.27
- intrinsic clearance (CLint) [4]: 44 µL/min
- half-life [5]: 1.33 h
- half-life [6]: 0.533 h
- Papp B→A at 1 h, 10 µM [7]: 73 ×10⁻⁶ cm/s
- clearance [8]: 164 mL/min/kg
- hepatocyte CLint at 3 µM [9]: 14.8 µL/min/1e6 cells
- half-life at 3 µM [10]: 3.52 h
- CC50 [11]: > 20 µM
- half-life [12]: 1.8 h
- half-life [13]: 4.2 h
- half-life [14]: 12.3 h
- half-life [15]: 3.1 h
- half-life [16]: 9.9 h
- Tmax [17]: 2 h
- Tmax [18]: 5.3 h
- Tmax [19]: 4 h
- Cmax [20]: 74.2 ng/mL
- Cmax [21]: 82.4 ng/mL
- bioavailability [22]: 46.4%
- pIC50 [23]: 9.00
- log(activity) [24]: 2.3
- fold change (FC) [25]: 76
- Activity (Human orthopneumovirus [26]): 92%
- Activity [27]: Non-Toxic
- Activity (Human orthopneumovirus [28]): 76.42%
- Activity (Human orthopneumovirus [29]): Active
